Reference: ChEMBL document CHEMBL1134593, “Acyclic and cyclopropyl analogues of adenosine bisphosphate antagonists of the P2Y1 receptor: structure-activity relationships and receptor docking” (J Med Chem, 2001)

Legend:
[1] = molecular target: P2Y purinoceptor 1 (Meleagris gallopavo, UniProt P49652); experiment: Inhibitory concentration against P2Y1 receptor in turkey erythrocyte membranes; format: cell membranes
In short: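 Turkey erythrocytes labeled 18–24 h at 37 °C with 2-[3H]myo-inositol in inositol-free DMEM, then lysed hypotonically (5 mM sodium phosphate pH 7.4, 5 mM MgCl2, 1 mM EGTA) to give ghosts. Phospholipase C assayed in Hepes pH 7.0 buffer with 1 μM GTPγS, antagonist and 30 nM 2-MeSADP, 5 min at 30 °C. Total [3H]inositol phosphates quantified by anion exchange.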

[2] = molecular target: P2Y purinoceptor 1 (Meleagris gallopavo) (UniProt P49652); experiment: In vitro antagonist activity against turkey P2Y1 receptor, expressed as percent of maximal inhibition at 100 uM; format: functional; set-up: scale not given: the % may be the effect or the level left
Chain of P2Y purinoceptor 1 (Meleagris gallopavo) (P49652 whole entry): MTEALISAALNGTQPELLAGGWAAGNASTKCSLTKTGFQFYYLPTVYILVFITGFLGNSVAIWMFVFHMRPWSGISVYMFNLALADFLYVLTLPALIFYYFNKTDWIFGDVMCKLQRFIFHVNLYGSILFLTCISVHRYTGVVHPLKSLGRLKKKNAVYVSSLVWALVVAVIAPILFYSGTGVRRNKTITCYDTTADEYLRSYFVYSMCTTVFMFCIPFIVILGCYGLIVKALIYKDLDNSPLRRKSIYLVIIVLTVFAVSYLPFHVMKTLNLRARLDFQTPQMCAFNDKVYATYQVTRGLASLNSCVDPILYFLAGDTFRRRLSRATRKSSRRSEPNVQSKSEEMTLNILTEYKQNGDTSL

Chain of P2Y purinoceptor 1 (P49652 whole entry): as above

| SMILES | IC50 [1] [µM] | Activity [2] [%] |
| --- | --- | --- |
| CNc1nc(Cl)nc2c1ncn2C[C@H](COP(=O)(O)O)OP(=O)(O)O | 7.86 | 100 |
| CNc1nc(Cl)nc2c1ncn2CCC(COP(=O)(O)O)COP(=O)(O)O | 0.84 | 99 |
| CNc1nc(Cl)nc2c1ncn2CC1CC1(COP(=O)(O)O)COP(=O)(O)O (stereo unspecified) | 1.9 | 100 |
| CNc1nc(Cl)nc2c1ncn2CC(CO)COP(=O)(O)O (stereo unspecified) | 22.6 | 68 |
| CNc1nc(Cl)nc2c1ncn2C[C@H]1[C@H](COP(=O)(O)O)[C@@H]1COP(=O)(O)O | 1.74 | 100 |
| CNc1nc(Cl)nc2c1ncn2CC(COP(=O)(O)O)COP(=O)(O)OP(=O)(O)O (stereo unspecified) | 0.23 | 100 |
| CNc1nc(Cl)nc2c1ncn2CC(COP(=O)(O)O)COP(=O)(O)O | 0.48 | 100 |
| CNc1ncnc2c1ncn2CC(COP(=O)(O)O)COP(=O)(O)O | 1.09 | 100 |
| CNc1ncnc2c1ncn2CCC(COP(=O)(O)O)COP(=O)(O)O | 1.6 | 100 |
| CNc1nc(Cl)nc2c1ncn2CC(COC(C)=O)COP(=O)(O)O (stereo unspecified) | 37.6 | 65 |
| CNc1nc(Cl)nc2c1ncn2C[C@@H]1[C@H](COP(=O)(O)O)[C@@H]1COP(=O)(O)O | 2.17 | 100 |
| CNc1nc(Cl)nc2c1ncn2CC(COP(=O)(O)O)COP(=O)(OC)OC (stereo unspecified) | 31 | 78 |
| CNc1nc(Cl)nc2c1ncn2C[C@@H](COP(=O)(O)O)OP(=O)(O)O | 1.47 | 100 |
| CNc1nc(Cl)nc2c1ncn2C1CC1(COP(=O)(O)O)COP(=O)(O)O (stereo unspecified) | 2.36 | 100 |
| CNc1nc(Cl)nc2c1ncn2CC(CCOP(=O)(O)O)CCOP(=O)(O)O | 2.04 | 100 |
| CNc1nc(Cl)nc2c1ncn2CC=C(COP(=O)(O)O)COP(=O)(O)O | 2.1 | 100 |
| CNc1nc(Cl)nc2c1ncn2CC1[C@H](COP(=O)(O)O)[C@H]1COP(=O)(O)O (stereo partly specified) | 2.7 | 100 |
| CNc1nc(Cl)nc2c1ncn2C(COP(=O)(O)O)COP(=O)(O)O | 4.56 | 100 |
